Measured values taken from ChEMBL document CHEMBL1926569, “Novel (E)-1-(4-methyl-2-(alkylamino)thiazol-5-yl)-3-arylprop-2-en-1-ones as potent antimicrobial agents” (2011).
Converted amounts (≈) assume the structure as drawn.

Experiments:
Staphylococcus aureus [1] = assay: Antibacterial activity against Staphylococcus aureus ATCC 6538 incubated for 24 hrs followed by serial sub-cultivation for 24 hrs by microdilution method; type: functional; settings: ATCC 6538, 24 h
Outline: (§1)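 MBC: after the 24 h LB broth microdilution (1.0 × 10⁴ CFU per well, 160 rpm), wells were serially sub-cultured into fresh broth plates and incubated a further 24 h. MBC is the lowest concentration with no visible growth, taken as 99.5% killing of the original inoculum. Duplicate, repeated three times.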

Aspergillus fumigatus [2] = assay: Antifungal activity against Aspergillus fumigatus isolated from human incubated for 72 hrs followed by serial sub-cultivation for 72 hrs by serial dilution technique; type: functional
Outline: (§2)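 MFC: material from 72 h malt broth microdilution wells was serially sub-cultured into fresh broth plates and incubated a further 72 h at 28 °C. Fungicidal concentration is taken from growth after sub-culture. Duplicate, repeated three times.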

Escherichia coli [3] = assay: Antibacterial activity against Escherichia coli ATCC 35210 after 24 hrs by microdilution method; type: functional; settings: ATCC 35210, 24 h
Outline: (§3)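 Broth microdilution in 96-well plates. Bacterial suspensions were adjusted in sterile saline to 1.0 × 10⁵ CFU/ml, prepared daily and kept at 4 °C. Compound was added to LB broth with 1.0 × 10⁴ CFU per well and shaken at 160 rpm for 24 h at […] (so in the source). MIC is the lowest concentration with no visible growth under a binocular microscope. OD655 was also read. Duplicate, repeated three times.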

Listeria monocytogenes [4] = assay: Antibacterial activity against Listeria monocytogenes NCTC 7973 after 24 hrs by microdilution method; type: functional; settings: NCTC 7973, 24 h; outline: as §3
Bacillus cereus [5] = assay: Antibacterial activity against clinical isolate of Bacillus cereus after 24 hrs by microdilution method; type: functional; outline: as §3
Aspergillus niger [6] = assay: Antifungal activity against Aspergillus niger ATCC 6275 after 72 hrs by serial dilution technique; type: functional; settings: ATCC 6275, 72 h
Outline: (§4)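 Modified microdilution in 96-well plates. Fungi were kept on malt agar at 4 °C. Spores were washed off in sterile 0.85% saline with 0.1% Tween 80. Compounds were dissolved at 1 mg/ml in 5% DMSO with 0.1% Tween 80 and added to malt broth with inoculum. Plates were shaken at 160 rpm for 72 h at 28 °C. Duplicate, repeated three times.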

Talaromyces funiculosus [7] = assay: Ratio of bifonazole to compound for Penicillium funiculosum ATCC 36839; type: functional
Bacillus cereus [8] = assay: Antibacterial activity against clinical isolate of Bacillus cereus incubated for 24 hrs followed by serial sub-cultivation for 24 hrs by microdilution; type: functional; outline: as §1
Aspergillus fumigatus [9] = assay: Ratio of ketoconazole to compound for Aspergillus fumigatus isolated from human; type: functional
Pseudomonas aeruginosa [10] = assay: Antibacterial activity against Pseudomonas aeruginosa ATCC 27853 incubated for 24 hrs followed by serial sub-cultivation for 24 hrs by microdilution; type: functional; settings: ATCC 27853, 24 h; outline: as §1
Aspergillus flavus [11] = assay: Antifungal activity against Aspergillus flavus ATCC 9643 incubated for 72 hrs followed by serial sub-cultivation for 72 hrs by serial dilution technique; type: functional; settings: ATCC 9643, 72 h; outline: as §2
Micrococcus flavus [12] = assay: Antibacterial activity against Micrococcus flavus ATCC 10240 incubated for 24 hrs followed by serial sub-cultivation for 24 hrs by microdilution; type: functional; settings: ATCC 10240, 24 h; outline: as §1
Trichoderma viride [13] = assay: Antifungal activity against Trichoderma viride IAM 5061 after 72 hrs by serial dilution technique; type: functional; settings: IAM 5061, 72 h; outline: as §4
Salmonella typhimurium [14] = assay: Antibacterial activity against Salmonella Typhimurium ATCC 13311 after 24 hrs by microdilution method; type: functional, Salmonella enterica subsp. enterica serovar Typhimurium; settings: Salmonella enterica, ATCC 13311, 24 h; outline: as §3
Pseudomonas aeruginosa [15] = assay: Ratio of ampicillin MIC to compound MIC for Pseudomonas aeruginosa ATCC 27853; type: functional
Talaromyces funiculosus [16] = assay: Antifungal activity against Penicillium funiculosum ATCC 36839 after 72 hrs by serial dilution technique; type: functional; settings: ATCC 36839, 72 h; outline: as §4
Candida albicans [17] = assay: Antifungal activity against Candida albicans isolated from human after 72 hrs by serial dilution technique; type: functional; outline: as §4
Aspergillus ochraceus [18] = assay: Ratio of bifonazole to compound for Aspergillus ochraceus ATCC 12066; type: functional
Penicillium ochrochloron [19] = assay: Antifungal activity against Penicillium ochrochloron ATCC 9112 incubated for 72 hrs followed by serial sub-cultivation for 72 hrs by serial dilution technique; type: functional; settings: ATCC 9112, 72 h; outline: as §2
Staphylococcus aureus [20] = assay: Antibacterial activity against Staphylococcus aureus ATCC 6538 after 24 hrs by microdilution method; type: functional; settings: ATCC 6538, 24 h; outline: as §3
Penicillium ochrochloron [21] = assay: Ratio of bifonazole to compound for Penicillium ochrochloron ATCC 9112; type: functional
Enterococcus faecalis [22] = assay: Antibacterial activity against Enterococcus faecalis isolated from human after 24 hrs by microdilution method; type: functional; outline: as §3
Aspergillus niger [23] = assay: Ratio of bifonazole to compound for Aspergillus niger ATCC 6275; type: functional
Aspergillus niger [24] = assay: Antifungal activity against Aspergillus niger ATCC 6275 incubated for 72 hrs followed by serial sub-cultivation for 72 hrs by serial dilution technique; type: functional; settings: ATCC 6275, 72 h; outline: as §2
Escherichia coli [25] = assay: Antibacterial activity against Escherichia coli ATCC 35210 incubated for 24 hrs followed by serial sub-cultivation for 24 hrs by microdilution; type: functional; settings: ATCC 35210, 24 h; outline: as §1
Micrococcus flavus [26] = assay: Antibacterial activity against Micrococcus flavus ATCC 10240 after 24 hrs by microdilution method; type: functional; settings: ATCC 10240, 24 h; outline: as §3
Penicillium ochrochloron [27] = assay: Antifungal activity against Penicillium ochrochloron ATCC 9112 after 72 hrs by serial dilution technique; type: functional; settings: ATCC 9112, 72 h; outline: as §4
Salmonella typhimurium [28] = assay: Antibacterial activity against Salmonella Typhimurium ATCC 13311 incubated for 24 hrs followed by serial sub-cultivation for 24 hrs by microdilution; type: functional, Salmonella enterica subsp. enterica serovar Typhimurium; settings: Salmonella enterica, ATCC 13311, 24 h; outline: as §1
Trichoderma viride [29] = assay: Antifungal activity against Trichoderma viride IAM 5061 incubated for 72 hrs followed by serial sub-cultivation for 72 hrs by serial dilution technique; type: functional; settings: IAM 5061, 72 h; outline: as §2
Enterococcus faecalis [30] = assay: Antibacterial activity against Enterococcus faecalis isolated from human incubated for 24 hrs followed by serial sub-cultivation for 24 hrs by microdilution; type: functional; outline: as §1
Aspergillus ochraceus [31] = assay: Antifungal activity against Aspergillus ochraceus ATCC 12066 incubated for 72 hrs followed by serial sub-cultivation for 72 hrs by serial dilution technique; type: functional; settings: ATCC 12066, 72 h; outline: as §2
Aspergillus ochraceus [32] = assay: Ratio of ketoconazole to compound for Aspergillus ochraceus ATCC 12066; type: functional
Candida albicans [33] = assay: Antifungal activity against Candida albicans isolated from human incubated for 72 hrs followed by serial sub-cultivation for 72 hrs by serial dilution technique; type: functional; outline: as §2
Trichoderma viride [34] = assay: Ratio of bifonazole to compound for Trichoderma viride IAM 5061; type: functional
Candida albicans [35] = assay: Ratio of ketoconazole to compound for Candida albicans isolated from human; type: functional
Aspergillus ochraceus [36] = assay: Antifungal activity against Aspergillus ochraceus ATCC 12066 after 72 hrs by serial dilution technique; type: functional; settings: ATCC 12066, 72 h; outline: as §4
Talaromyces funiculosus [37] = assay: Antifungal activity against Penicillium funiculosum ATCC 36839 incubated for 72 hrs followed by serial sub-cultivation for 72 hrs by serial dilution technique; type: functional; settings: ATCC 36839, 72 h; outline: as §2
Aspergillus flavus [38] = assay: Antifungal activity against Aspergillus flavus ATCC 9643 after 72 hrs by serial dilution technique; type: functional; settings: ATCC 9643, 72 h; outline: as §4
Pseudomonas aeruginosa [39] = assay: Antibacterial activity against Pseudomonas aeruginosa ATCC 27853 after 24 hrs by microdilution method; type: functional; settings: ATCC 27853, 24 h; outline: as §3
Candida albicans [40] = assay: Ratio of bifonazole to compound for Candida albicans isolated from human; type: functional
Listeria monocytogenes [41] = assay: Antibacterial activity against Listeria monocytogenes NCTC 7973 incubated for 24 hrs followed by serial sub-cultivation for 24 hrs by microdilution; type: functional; settings: NCTC 7973, 24 h; outline: as §1
Penicillium ochrochloron [42] = assay: Ratio of ketoconazole to compound for Penicillium ochrochloron ATCC 9112; type: functional
Aspergillus ochraceus [43] = assay: Antifungal activity against Aspergillus ochraceus after 72 hrs by serial dilution technique

## CCNc1nc(C)c(C(=O)/C=C/c2ccccc2OC)s1
Staphylococcus aureus [1]
  MBC: 99.3 µM (≈ 30 µg/mL)
Aspergillus fumigatus [2]
  MFC: 66.2 µM (≈ 20 µg/mL)
Escherichia coli [3]
  MIC: 82.8 µM (≈ 25 µg/mL)
Listeria monocytogenes [4]
  MIC: 82.8 µM (≈ 25 µg/mL)
Bacillus cereus [5]
  MIC: 66.2 µM (≈ 20 µg/mL)
Aspergillus niger [6]
  MIC: 49.7 µM (≈ 15 µg/mL)
Talaromyces funiculosus [7]
  Ratio: 10
Bacillus cereus [8]
  MBC: 82.8 µM (≈ 25 µg/mL)
Aspergillus fumigatus [9]
  Ratio: 10
Pseudomonas aeruginosa [10]
  MBC: 99.3 µM (≈ 30 µg/mL)
Aspergillus flavus [11]
  MFC: 82.8 µM (≈ 25 µg/mL)
Micrococcus flavus [12]
  MBC: 82.8 µM (≈ 25 µg/mL)
Trichoderma viride [13]
  MIC: 33.1 µM (≈ 10 µg/mL)
Salmonella typhimurium [14]
  MIC: 33.1 µM (≈ 10 µg/mL)
Pseudomonas aeruginosa [15]
  Ratio: 10
Talaromyces funiculosus [16]
  MIC: 33.1 µM (≈ 10 µg/mL)
Candida albicans [17]
  MIC: 33.1 µM (≈ 10 µg/mL)
Aspergillus ochraceus [18]
  Ratio: 10
Penicillium ochrochloron [19]
  MFC: 82.8 µM (≈ 25 µg/mL)
Staphylococcus aureus [20]
  MIC: 66.2 µM (≈ 20 µg/mL)
Penicillium ochrochloron [21]
  Ratio: 10
Enterococcus faecalis [22]
  MIC: 82.8 µM (≈ 25 µg/mL)
Aspergillus niger [23]
  Ratio: 10
Aspergillus niger [24]
  MFC: 66.2 µM (≈ 20 µg/mL)
Escherichia coli [25]
  MBC: 82.8 µM (≈ 25 µg/mL)
Micrococcus flavus [26]
  MIC: 31.3 µM (≈ 9.47 µg/mL)
Penicillium ochrochloron [27]
  MIC: 66.2 µM (≈ 20 µg/mL)
Salmonella typhimurium [28]
  MBC: 82.8 µM (≈ 25 µg/mL)
Trichoderma viride [29]
  MFC: 66.2 µM (≈ 20 µg/mL)
Enterococcus faecalis [30]
  MBC: 82.8 µM (≈ 25 µg/mL)
Aspergillus ochraceus [31]
  MFC: 82.8 µM (≈ 25 µg/mL)
Aspergillus ochraceus [32]
  Ratio: 10
Candida albicans [33]
  MFC: 66.2 µM (≈ 20 µg/mL)
Trichoderma viride [34]
  Ratio: 10
Candida albicans [35]
  Ratio: 10
Aspergillus ochraceus [36]
  MIC: 66.2 µM (≈ 20 µg/mL)
Talaromyces funiculosus [37]
  MFC: 66.2 µM (≈ 20 µg/mL)
Aspergillus flavus [38]
  MIC: 66.2 µM (≈ 20 µg/mL)
Pseudomonas aeruginosa [39]
  MIC: 82.8 µM (≈ 25 µg/mL)
Candida albicans [40]
  Ratio: 10
Listeria monocytogenes [41]
  MBC: 116 µM (≈ 35 µg/mL)
Penicillium ochrochloron [42]
  Ratio: 10
Aspergillus ochraceus [43]
  MIC: 49.7 µM (≈ 15 µg/mL)

## CCCNc1nc(C)c(C(=O)/C=C/c2ccccc2)s1
Staphylococcus aureus [1]
  MBC: 105 µM (≈ 30.1 µg/mL)
Aspergillus fumigatus [2]
  MFC: 70 µM (≈ 20 µg/mL)
Escherichia coli [3]
  MIC: 70 µM (≈ 20 µg/mL)
Listeria monocytogenes [4]
  MIC: 90 µM (≈ 25.8 µg/mL)
Bacillus cereus [5]
  MIC: 35 µM (≈ 10 µg/mL)
Aspergillus niger [6]
  MIC: 52.4 µM (≈ 15 µg/mL)
Talaromyces funiculosus [7]
  Ratio: 10
Bacillus cereus [8]
  MBC: 70 µM (≈ 20 µg/mL)
Aspergillus fumigatus [9]
  Ratio: 10
Pseudomonas aeruginosa [10]
  MBC: 90 µM (≈ 25.8 µg/mL)
Aspergillus flavus [11]
  MFC: 70 µM (≈ 20 µg/mL)
Micrococcus flavus [12]
  MBC: 105 µM (≈ 30.1 µg/mL)
Trichoderma viride [13]
  MIC: 26.2 µM (≈ 7.5 µg/mL)
Salmonella typhimurium [14]
  MIC: 70 µM (≈ 20 µg/mL)
Pseudomonas aeruginosa [15]
  Ratio: 10
Talaromyces funiculosus [16]
  MIC: 52.4 µM (≈ 15 µg/mL)
Candida albicans [17]
  MIC: 35 µM (≈ 10 µg/mL)
Aspergillus ochraceus [18]
  Ratio: 10
Penicillium ochrochloron [19]
  MFC: 70 µM (≈ 20 µg/mL)
Staphylococcus aureus [20]
  MIC: 90 µM (≈ 25.8 µg/mL)
Penicillium ochrochloron [21]
  Ratio: 10
Enterococcus faecalis [22]
  MIC: 90 µM (≈ 25.8 µg/mL)
Aspergillus niger [23]
  Ratio: 10
Aspergillus niger [24]
  MFC: 70 µM (≈ 20 µg/mL)
Escherichia coli [25]
  MBC: 88 µM (≈ 25.2 µg/mL)
Micrococcus flavus [26]
  MIC: 70 µM (≈ 20 µg/mL)
Penicillium ochrochloron [27]
  MIC: 35 µM (≈ 10 µg/mL)
Salmonella typhimurium [28]
  MBC: 90 µM (≈ 25.8 µg/mL)
Trichoderma viride [29]
  MFC: 35 µM (≈ 10 µg/mL)
Enterococcus faecalis [30]
  MBC: 90 µM (≈ 25.8 µg/mL)
Aspergillus ochraceus [31]
  MFC: 52.4 µM (≈ 15 µg/mL)
Aspergillus ochraceus [32]
  Ratio: 10
Candida albicans [33]
  MFC: 70 µM (≈ 20 µg/mL)
Trichoderma viride [34]
  Ratio: 10
Candida albicans [35]
  Ratio: 10
Aspergillus ochraceus [36]
  MIC: 35 µM (≈ 10 µg/mL)
Talaromyces funiculosus [37]
  MFC: 70 µM (≈ 20 µg/mL)
Aspergillus flavus [38]
  MIC: 52.4 µM (≈ 15 µg/mL)
Pseudomonas aeruginosa [39]
  MIC: 70 µM (≈ 20 µg/mL)
Candida albicans [40]
  Ratio: 10
Listeria monocytogenes [41]
  MBC: 105 µM (≈ 30.1 µg/mL)
Penicillium ochrochloron [42]
  Ratio: 10
Aspergillus ochraceus [43]
  MIC: 52.4 µM (≈ 15 µg/mL)
